Results pooled from the literature.
Lines come from different studies, so protocols differ.

Compound | target or system | assay | system | conditions | measurement | value
COc1ccc(NC(=O)N2CCCCN3[C@H](CN(C)C)[C@H](c4ccc(C#Cc5ccccc5)cc4)[C@@H]3C2)cc1 | HepG2 | cell growth or viability, ATP luminescence | – | 72 h | CC50 | 6.08 µM
CC[C@H](C)[C@H](NC(=O)[C@H](Cc1ccccc1)NC(=O)[C@H](CCC(=O)O)NC(=O)[C@H](CCCCN)NC(=O)[C@H](C)NC(=O)[C@H](C)NC(=O)[C@H](CCC(N)=O)NC(=O)CNC(=O)[C@H](CCC(=O)O)NC(=O)[C@H](CC(C)C)NC(=O)[C@H](Cc1ccc(O)cc1)NC(=O)[C@H](CO)NC(=O)[C@H](CO)NC(=O)[C@@H](NC(=O)[C@H](CC(=O)O)NC(=O)[C@H](CO)NC(=O)[C@@H](NC(=O)[C@H](Cc1ccccc1)NC(=O)[C@@H](NC(=O)CNC(=O)[C@H](CCC(=O)O)NC(=O)[C@H](C)NC(=O)N(N)Cc1c[nH]cn1)[C@@H](C)O)[C@@H](C)O)C(C)C)C(=O)N[C@@H](C)C(=O)N[C@@H](Cc1c[nH]c2ccccc12)C(=O)N[C@@H](CC(C)C)C(=O)N[C@H](C(=O)N[C@@H](CCCNC(=N)N)C(=O)NCC(=O)N[C@@H](CCCNC(=N)N)C(=O)NCC(=O)O)C(C)C | – | – | male CD-1 mouse, plasma | intravenous, 1 mg/kg, single dose | MRT | 8.4 min
c1ccc2c(c1)[I+]c1ccccc1-2 | HepG2 | cell growth or viability, ATP luminescence | – | 72 h | CC50 | 1.28 µM
CC(C)=CCC[C@](C)(O[C@@H]1O[C@H](CO)[C@@H](O)[C@H](O)[C@H]1O)[C@H]1CC[C@]2(C)[C@@H]1[C@H](O)C[C@@H]1[C@@]3(C)CC[C@H](O)C(C)(C)[C@@H]3CC[C@]12C | – | – | mouse, plasma | intravenous, 2 mg/kg | MRT | 510 min
N#C[C@@]1(n2ccc(N)nc2=O)O[C@H](CO)[C@@H](O)[C@H]1O | Huh-7 | cell growth or viability | – | – | CC50 | 99.5 µM
CC(C)[C@]12O[C@H]1[C@@H]1O[C@]13[C@]1(O[C@H]1C[C@H]1C4=C(CC[C@@]13C)C(=O)OC4)[C@@H]2O | – | – | SCID mouse, plasma | intravenous, 0.6 mg/kg | MRT | 28.8 min
CC(C)CC(=O)OC[C@H]1O[C@@](C#N)(c2ccc3c(N)ncnn23)[C@H](O)[C@@H]1O | – | metabolic stability | human, plasma | 5 µM | half-life | 7.93 min
CCOC(=O)c1c(NC(=O)CNC(C)C)sc2c1CCCCC2 | – | – | male mouse, plasma | intraperitoneal, 100 mg/kg, single dose | MRT(0-inf) | 247 min
Cc1[nH]c(C)c(S(=O)(=O)Nc2ccc(S(F)(F)(F)(F)F)c(Cl)c2)c1C(=O)N1CCC(F)(F)C1 | – | metabolic stability | human, liver microsomes | – | half-life | 13 min
CC(=O)c1c(C)c2cnc(Nc3ccc(C4CCN(CCS(C)(=O)=O)CC4)cn3)nc2n(C2CCCC2)c1=O | – | metabolic stability | human, liver microsomes | – | half-life | 28.6 min
CC(C)(C)[C@H](NC(=O)C(F)(F)F)C(=O)N1C[C@H]2[C@@H]([C@H]1C(=O)N[C@H](C#N)C[C@@H]1CCNC1=O)C2(C)C | Huh-7 | cell growth or viability | – | – | CC50 | > 100 µM
